Screening results deposited in PubChem by several laboratories.
JMJD2C inh = blocks human GASC-1 demethylase activity. Q9H3R0. hit rate 0.069% among 330,000. GST-JMJD2C(1-420) H3K9me3 demethylation, DELFIA europium. inhibition, % at 2.35 µM;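 active = more than half of a compound's replicate wells show inhibition beyond 50%, single wells judged on their own value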;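 also: signal counts dimethyl H3K9 product captured on neutravidin plate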
Target sequence (Q9H3R0 1-420 limits assumed): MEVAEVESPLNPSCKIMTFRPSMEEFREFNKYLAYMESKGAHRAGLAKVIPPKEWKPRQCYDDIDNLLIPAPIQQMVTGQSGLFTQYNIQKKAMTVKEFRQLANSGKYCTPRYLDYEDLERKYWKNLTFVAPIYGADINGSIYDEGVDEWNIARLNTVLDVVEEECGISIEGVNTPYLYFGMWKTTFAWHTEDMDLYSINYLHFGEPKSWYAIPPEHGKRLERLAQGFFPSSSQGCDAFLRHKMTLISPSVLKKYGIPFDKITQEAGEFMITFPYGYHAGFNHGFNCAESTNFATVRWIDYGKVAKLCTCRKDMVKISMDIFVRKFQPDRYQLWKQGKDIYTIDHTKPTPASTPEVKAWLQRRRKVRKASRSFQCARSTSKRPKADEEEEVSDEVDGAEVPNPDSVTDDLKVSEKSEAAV
Arrestin-AP2 inh = human beta-arrestin and AP2 interaction inhibition; AID 504490; hit rate 0.31% among 340,000; inhibition, % at 10 µM; FITC-arrestin peptide / GST-AP2 beads, flow cytometry; AP2 beta2 appendage carries R879A mutation;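 active = inhibition above a set limit, near 3 SD of compounds lacking own fluorescence, cut at about 54% in these data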
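System: GST-AP2 R879A bound to glutathione beads, E. coli-expressed. Also added: 50 nM FITC-arrestin peptide. Schedule: compound with beads 12 min RT, then probe 1 h RT. Signal: bead flow cytometry, FITC channel. Read-out basis: percent response.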
VLA-4 inh = inhibition in a human VLA-4 binding assay | P13612 | VLA-4 expressing cells, ligand binding flow cytometry | inhibition, % (about 7 µM as worked out from the volumes in the protocol) | hit rate 0.2% among 330,000 | AID 2557; in the data active = inhibition above about 50%
p-CIP stab down = compounds decreasing mouse p/CIP protein stability; Q05BA5; F442A p/CIP-EGFP cells, EGFP fluorescence, 16 h; decrease of EGFP signal, % at 10 µM; hit rate 0.01% among 290,000;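 active = EGFP signal decrease of at least 30% at 10 µM or well 3 SD below plate mean, unless failing retest; inactive = the rest, including hits failing retest or dose response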
VLA-4 mod pick = confirmation of allosteric modulators of human VLA-4 integrin; shares compounds with VLA-4 inh; U937 cells, HUTS-21 LIBS mAb binding, flow cytometry; LDV ligand present at threefold Kd; inhibition, % at 6.7 µM; hit rate 2% among 1,300; AID 2813; in the data active = inhibition above about 40%
Large screens that a line does not name were inactive (follow-up assays come after a bar, where shown). An excerpt weighted towards active compounds, which were near 0.57% of everything screened.

O=C(O)c1ccc2c(c1)N(Cc1cccc(F)c1)C(=O)CS2	VLA-4 inh 50.4 | VLA-4 mod pick inactive
COc1cccc(OC)c1C(=O)Nc1c(C)n(C)n(-c2ccccc2)c1=O	none | VLA-4 mod pick inactive
Cc1cccc(C(=O)Oc2ccccc2/C=N/NC(=O)c2ccc(NC(=O)C(C)(C)C)cc2)c1	none
COc1ccc(S(=O)(=O)Nc2ccccc2C)cc1	none
C=CCC[C@H](Cc1ccc(F)cc1)C(=O)OC[C@@H](C)NC(=O)[C@@H](CC=C)CC(=O)N[C@@H](CO)Cc1ccccc1	VLA-4 inh 63 (no result: p-CIP stab down) | VLA-4 mod pick inactive
COC(=O)c1ccc(N2CCN(c3ccccc3)CC2)c(NC(=O)C2CC2)c1	none
CNC(=S)N/N=C/c1c(C)nn(-c2cccc(Cl)c2)c1Cl	none | VLA-4 mod pick inactive
COCCN(Cc1cc2cc3c(cc2nc1Cl)OCO3)C(=O)Nc1ccc(F)cc1	none
CC[C@]12c3[nH]c4ccccc4c3CCN1C(=O)C(CC(=O)NCc1ccco1)C[C@@H]2C(=O)N1CCN(C(=O)C2CC2)CC1 (stereo partly drawn)	VLA-4 inh 57.8 (no result: p-CIP stab down) | VLA-4 mod pick inactive
O=C(O)c1cccc(N2C(=O)/C(=C/c3ccc([N+](=O)[O-])cc3)C=C2c2ccccc2)c1	none
O=C(Cc1ccc(Cl)cc1)Nc1cccc2ncccc12	none
Fc1ccc(CCNC(=S)Nc2ccc(F)cc2)cc1	none
CCCC12CN3CC(C)(CN(C1)C31CCCCC1)C2=O	none
COc1ccc([C@H]2C(C(=O)O)=C[C@@H](CC3CCCC3)N2S(=O)(=O)c2ccc(C)cc2)cc1OC	none (no result: JMJD2C inh, p-CIP stab down) | VLA-4 mod pick inactive
N#Cc1c(Cn2cncn2)nc(=O)n(-c2ccc(Cl)cc2)c1N	none
Cc1ccccc1-n1ccnc1SCC(=O)O	none
Cc1nn(-c2cc(N3CCOCC3)ccc2[N+](=O)[O-])c(=O)c2ccccc12	none
COc1ccc2cc1Oc1ccc(cc1)C[C@H]1c3c(cc(OC)c4c3Oc3c(ccc5c3[C@H](C2)N(C)CC5)O4)CCN1C	none (no result: p-CIP stab down)
CCOC(=O)C(=O)Nc1ccccc1C#N	none
CN1CCN(C(=O)c2cc3nc(-c4ccc(Cl)cc4)cc(C(F)(F)F)n3n2)CC1	none
CN(C(=O)COC(=O)Cc1c[nH]c2ccccc12)c1c(N)n(Cc2ccccc2)c(=O)[nH]c1=O	none (no result: p-CIP stab down)
CC(C)(C)NCC(O)COc1cccc2c1CC(O)C(O)C2 (stereo not drawn)	none (no result: JMJD2C inh, p-CIP stab down)
O=C(CSc1nn(-c2ccccc2)c(=S)s1)Nn1cnnc1	none
COc1ccc(/C=C/c2noc(-c3ccccc3O)n2)cc1	none
Cc1ccc(NC(=O)C2CCN(C(=O)c3ccccc3C)CC2)nc1	none (no result: p-CIP stab down) | VLA-4 mod pick inactive
Cc1ccc(NC(=O)N2CCN(C(=O)c3ccco3)CC2)cc1Cl	none
O=C(Nc1ccc(Br)cc1)Nc1ccccc1Cl	none | VLA-4 mod pick inactive
COc1ccc(CCN2CC(C(=O)NCc3ccccc3)CCC2=O)cc1 (stereo not drawn)	none
Cn1c(SCc2ccccc2Cl)nc(C(F)(F)F)cc1=O	none
CCCOc1ccc(-c2cc(C(=O)NCC3CCCO3)c3ccccc3n2)cc1 (stereo not drawn)	none | VLA-4 mod pick inactive
COC(=O)c1cc(C(=O)Nc2nnc(CC(C)(C)C)s2)cc([N+](=O)[O-])c1	VLA-4 inh 51.1 | VLA-4 mod pick inactive
CCN(CC)S(=O)(=O)c1ccc(N2CCOCC2)c(NC(=O)c2cc(=O)[nH]c3ccccc23)c1	VLA-4 inh 51 | VLA-4 mod pick inactive
O=C(NCC(O)CO)c1ccc2[nH]c3ccccc3c2c1 (stereo not drawn)	none
Cc1c(NC(=O)CCC(=O)N2CCOCC2)c(=O)n(-c2ccccc2)n1C	none
CCCCc1ccc(NC(=S)NCCc2ccc(F)cc2)cc1	none | VLA-4 mod pick inactive
Cc1cc(N/N=C/c2ccncc2)nc2ccccc12	none (no result: VLA-4 inh)
O=c1cc(CN2CCN(c3ccccc3)CC2)nc2scc(-c3ccccc3)n12	none
O=C(NC(=O)N1CCN(c2cccc(Cl)c2)CC1)c1ccccc1	none
Cc1ccc(-c2nc(-c3ccccc3)no2)cc1	VLA-4 inh 95 | VLA-4 mod pick inactive
O=C1Cc2cc(S(=O)(=O)Nc3ccc(N4CCOCC4)cc3)ccc2N1	none (no result: p-CIP stab down) | VLA-4 mod pick inactive
C#C[C@]1(O)CC[C@H]2[C@@H]3CCc4cc(OC5CCCC5)ccc4[C@H]3CC[C@@]21C	VLA-4 inh 53 | VLA-4 mod pick inactive
Cc1ccc(S(=O)(=O)N2CCOCC2)cc1NC(=O)COC(=O)c1ccccc1OCc1c(C)noc1C	none | VLA-4 mod pick inactive
CCOc1cc(C(=O)O/N=C(\N)c2ccccn2)cc(OCC)c1OCC	none
CCN(C[C@H]1N[C@@](Cc2ccccc2)(C(=O)OC)[C@H]2C(=O)N(Cc3ccccc3)C(=O)[C@@H]12)S(=O)(=O)c1ccc(C(C)(C)C)cc1	none (no result: p-CIP stab down) | VLA-4 mod pick inactive
O=C(NC1CCCCC1)c1ccc(S(=O)(=O)NCc2ccco2)cc1	VLA-4 inh 52 | VLA-4 mod pick inactive
Cc1cc(C)n(/C(=C\N(C)C)C(=O)c2cccc([N+](=O)[O-])c2)n1	none | VLA-4 mod pick inactive
O=C(COC(=O)c1ccccn1)c1ccc(Br)cc1	none
CC(=O)c1ccccc1NS(=O)(=O)c1ccccc1Cl	none | VLA-4 mod pick inactive
C#C[C@]1(O)CC[C@H]2[C@@H]3CCc4cc(OC)ccc4[C@H]3CC[C@@]21C	none
COc1ccc(NC(=O)c2ccccn2)cc1S(=O)(=O)N1CCOCC1	none
CC1CCCCN1C(=O)CCC(=O)Nc1nnc(C2CCCCC2)s1 (stereo not drawn)	none
FC(F)(F)c1nnc(-c2ccccc2)nc1Sc1ccc(Cl)cc1	VLA-4 inh 72 | VLA-4 mod pick 50
COC(=O)c1ccc(CSc2ccc3nnc(-c4ccc(F)cc4)n3n2)o1	none
N=c1sccn1CC(=O)NCCc1ccc(Cl)cc1Cl	VLA-4 inh 95 | VLA-4 mod pick inactive
CCN(CC)c1ccc(C2CC(=O)Nc3cc(OC)c(OC)cc32)cc1 (stereo not drawn)	none | VLA-4 mod pick inactive
CCOC(=O)c1c(N)sc2c(O)c(Br)ccc12	none
CCOCCCNC(=O)/C(C#N)=C/c1ccc([N+](=O)[O-])o1	none
CCOc1ccc(N2C(=O)CC(N(CCc3ccc(S(N)(=O)=O)cc3)C(C)=O)C2=O)cc1 (stereo not drawn)	none
COc1ccc(N(C(=O)c2cnsn2)C(C(=O)NC2CCCCC2)c2ccncc2)cc1 (stereo not drawn)	none | VLA-4 mod pick inactive
Cc1ccc(-c2cc(C(F)F)n3ncc(C(=O)N4CCc5ccccc54)c3n2)cc1	none
COc1ccc2cc1Oc1ccc(cc1)CC1c3c(cc(OC)c4c3Oc3cc5c(cc3O4)CCNC5C2)CCN1C (stereo not drawn)	VLA-4 inh 52.4 | VLA-4 mod pick inactive
COc1cccc(C2CC(c3c(Cl)cccc3Cl)n3nc(N)nc3N2)c1 (stereo not drawn)	none
O=C(Nc1ccccc1F)c1cc(S(=O)(=O)N2CCOCC2)ccc1N1CCOCC1	none (no result: JMJD2C inh, VLA-4 inh, p-CIP stab down) | VLA-4 mod pick inactive
COc1ccc(C(=O)OCC(=O)NCC2CCCCC2)cc1F	none (no result: JMJD2C inh, VLA-4 inh, p-CIP stab down)
COC(=O)c1c(SCc2cccc3ccccc23)nc(=O)[nH]c1C	none
COc1ccc(NC(=O)Cn2c(=O)oc3cc(Cl)ccc32)c(OC)c1	none | VLA-4 mod pick inactive
